Source: ChEMBL document CHEMBL2010803, “Novel NSAID 1-acyl-4-cycloalkyl/arylsemicarbazides and 1-acyl-5-benzyloxy/hydroxy carbamoylcarbazides as potential anticancer agents and antioxidants” (Eur J Med Chem, 2012)
Activity calls are given as the source filed them. No cut-off for these calls is given here.

What was measured:
[1] = test system: Human immunodeficiency virus 1; assay: Antiviral activity against HIV1 3B infected in human CEM cells assessed as inhibition of virus-induced CEM giant cell formation at 0.32 to 100 uM after 4 days; type: functional, organism-based; details: CCRF-CEM
How it was run: (§1)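 CEM cells (~3 × 10^5 cells/cm³) exposed to 100 CCID50/ml of virus and seeded into wells holding compound dilutions. Incubated 4 days at 37 °C, then giant cell formation examined microscopically.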

[2] = test system: Human immunodeficiency virus 2; assay: Antiviral activity against HIV2 ROD infected in human CEM cells assessed as inhibition of virus-induced CEM giant cell formation at 0.32 to 100 uM after 4 days; type: functional, organism-based; details: ISOLATE ROD, CCRF-CEM; how it was run: as §1
HeLa = assay: Cytostatic activity against human HeLa cells after 3 days by coulter counter analysis; type: functional, cell-based; details: 72 h
How it was run: (§2)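 300,000–500,000 cells/ml mixed 1:1 with compound dilutions and incubated at 37 °C for 2 days (L1210) or 3 days (CEM, HeLa). Cell number counted with a Coulter counter; HeLa trypsinized before counting.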

Coxsackievirus B4 [3] = assay: Antiviral activity against Coxsackievirus B4 infected in human cervix carcinoma cells assessed as inhibition of virus-induced cytopathic effect at 0.32 to 100 uM; type: functional, organism-based
How it was run: (§3)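 Confluent cell cultures were infected with 100 CCID50 of virus in the presence of test compound at 100, 40, 8, 1.6 and 0.32 μM. Cytopathic effect was scored once it was complete in untreated infected controls.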

Punta Toro virus = assay: Antiviral activity against Punta Toro virus infected in african green monkey Vero cells assessed as inhibition of virus-induced cytopathic effect at 0.32 to 100 uM; type: functional, organism-based; how it was run: as §3
Vaccinia virus = assay: Antiviral activity against Vaccinia virus infected in human lung fibroblast assessed as inhibition of virus-induced cytopathic effect at 0.32 to 100 uM; type: functional, organism-based; details: Orthopoxvirus vaccinia
Human alphaherpesvirus 1 = assay: Antiviral activity against HSV1 KOS infected in human lung fibroblast assessed as inhibition of virus-induced cytopathic effect at 0.32 to 100 uM; type: functional, organism-based; how it was run: as §3
[4] = test system: Radical scavenging activity; assay: Antioxidant activity assessed as DPPH free radical scavenging activity at 100 uM after 20 mins by spectrophotometric analysis; type: functional
How it was run: (§4)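 0.05 mM DPPH in absolute ethanol mixed with an equal volume of compound in DMSO (final 100 μM). Shaken and left 20 or 60 min, then absorbance read at 517 nm and percent activity calculated. Three replicates, averaged.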

Feline coronavirus = assay: Antiviral activity against Feline coronavirus infected in feline CRFK cells assessed as inhibition of virus-induced cytopathic effect at 0.32 to 100 uM; type: functional, organism-based; how it was run: as §3
Felid alphaherpesvirus 1 = assay: Antiviral activity against Feline herpesvirus infected in feline CRFK cells assessed as inhibition of virus-induced cytopathic effect at 0.32 to 100 uM; type: functional, organism-based; how it was run: as §3
[5] = test system: Vesicular stomatitis virus; assay: Antiviral activity against Vesicular stomatitis virus infected in human cervix carcinoma cells assessed as inhibition of virus-induced cytopathic effect at 0.32 to 100 uM; type: functional, organism-based
How it was run: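 Confluent human cervix carcinoma (HeLa) cultures received 100 CCID50 of VSV together with the compound at 100, 40, 8, 1.6 or 0.32 μM. Cytopathicity was read at the point of full CPE in infected, untreated control wells.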

Human respirovirus 3 = assay: Antiviral activity against Parainfluenza virus 3 infected in african green monkey Vero cells assessed as inhibition of virus-induced cytopathic effect at 0.32 to 100 uM; type: functional, organism-based; how it was run: as §3
[6] = test system: Vesicular stomatitis virus; assay: Antiviral activity against VSV infected in human lung fibroblast assessed as inhibition of virus-induced cytopathic effect at 0.32 to 100 uM; type: functional, organism-based
L1210 = assay: Cytostatic activity against mouse L1210 cells after 2 days by coulter counter analysis; type: functional, cell-based; details: L1210, 48 h; how it was run: as §2
[7] = Antioxidant activity assessed as inhibition of AAPH-induced linoleic acid lipid peroxidation by measuring conjugated diene hydroperoxide level; type: functional; set-up: concentration or dose not given beside the values
How it was run: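 Linoleic acid sodium salt (10 μL of 16 mM) in 0.05 M phosphate buffer pH 7.4 at 37 °C. Oxidation started under air with 50 μL of 40 mM AAPH. Conjugated diene hydroperoxide formation followed as absorbance rise at 234 nm; control contains the same DMSO level. At least triplicate.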

Glycine max = assay: Inhibition of soybean LOX assessed as conversion of sodium linoleate to 13- hydroperoxylinoleic acid at 100 uM
Influenza B virus = assay: Antiviral activity against Influenza B virus infected in MDCK cells assessed as inhibition of virus-induced cytopathic effect at 0.32 to 100 uM; type: functional, organism-based
How it was run: (§5)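 Confluent MDCK monolayers were infected in the presence of the compound at 100, 40, 8, 1.6 and 0.32 μM. Viral cytopathicity was scored once it was complete in untreated infected control cultures.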

Influenza A virus [8] = assay: Antiviral activity against Influenza A virus H1N1 infected in MDCK cells assessed as inhibition of virus-induced cytopathic effect at 0.32 to 100 uM; type: functional, organism-based; how it was run: as §5
Influenza A virus [9] = assay: Antiviral activity against Influenza A virus H3N2 infected in MDCK cells assessed as inhibition of virus-induced cytopathic effect at 0.32 to 100 uM; type: functional, organism-based; how it was run: as §5
NCI-H460 = assay: Cytostatic activity against human NCI-H460 cells after 72 hrs by MTT assay; type: functional, cell-based; details: NCI-H460, 72 h
How it was run: (§6)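 Monolayers in DMEM with 10% FBS, 2 mM L-glutamine and penicillin/streptomycin, 37 °C, 5% CO2. Seeded at 1–3 × 10^4 cells/ml, then compound added in tenfold dilutions (10⁻⁸–10⁻⁴ M) for 72 h. MTT read at 570 nm; percent growth taken against time-zero and untreated controls. IC50 by linear regression; quadruplicate, at least two experiments.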

[10] = test system: Mammalian orthoreovirus 1; assay: Antiviral activity against Reovirus-1 infected in african green monkey Vero cells assessed as inhibition of virus-induced cytopathic effect at 0.32 to 100 uM; type: functional, organism-based; how it was run: as §3
[11] = test system: Respiratory syncytial virus; assay: Antiviral activity against RSV infected in human cervix carcinoma cells assessed as inhibition of virus-induced cytopathic effect at 0.32 to 100 uM; type: functional, organism-based; how it was run: as §3
[12] = test system: Radical scavenging activity; assay: Antioxidant activity assessed as DPPH free radical scavenging activity at 100 uM after 60 mins by spectrophotometric analysis; type: functional; how it was run: as §4
MCF7 = assay: Cytostatic activity against human MCF7 cells after 72 hrs by MTT assay; type: functional, cell-based; details: MCF7, 72 h; how it was run: as §6
Human alphaherpesvirus 2 = assay: Antiviral activity against HSV2 G infected in human lung fibroblast assessed as inhibition of virus-induced cytopathic effect at 0.32 to 100 uM; type: functional, organism-based; details: strain G; how it was run: as §3
CCRF-CEM = assay: Cytostatic activity against human CEM cells after 3 days by coulter counter analysis; type: functional, cell-based; details: 72 h; how it was run: as §2
HCT-116 = assay: Cytostatic activity against human HCT116 cells after 72 hrs by MTT assay; type: functional, cell-based; details: HCT-116, 72 h; how it was run: as §6
Sindbis virus = assay: Antiviral activity against Sindbis virus infected in african green monkey Vero cells assessed as inhibition of virus-induced cytopathic effect at 0.32 to 100 uM; type: functional, organism-based; how it was run: as §3
Coxsackievirus B4 [13] = assay: Antiviral activity against Coxsackievirus B4 infected in african green monkey Vero cells assessed as inhibition of virus-induced cytopathic effect at 0.32 to 100 uM; type: functional, organism-based; how it was run: as §3
[14] = dose or concentration not given here

Row | Compound | inhibition [1] | inhibition [2] | IC50 (HeLa) [µM] | inhibition (Coxsackievirus B4 [3]) | inhibition (Punta Toro virus) | inhibition (Vaccinia virus) | inhibition (Human alphaherpesvirus 1) | Activity [4] [%] | inhibition (Feline coronavirus) | inhibition (Felid alphaherpesvirus 1) | inhibition [5] | inhibition (Human respirovirus 3) | inhibition [6] | IC50 (L1210) [µM] | inhibition (Glycine max) | inhibition (Influenza B virus) | inhibition (Influenza A virus [8]) | inhibition (Influenza A virus [9]) | IC50 (NCI-H460) [µM] | inhibition [10] | other results
1 | CC(C)Cc1ccc(C(C)C(=O)NNC(=O)NCC2CCCCC2)cc1 (configuration not stated) | inactive | inactive | 142 | inactive | inactive | inactive | inactive | 3 | inactive | inactive | inactive | inactive | inactive | 44 | 25% | inactive | inactive | inactive | 29 | inactive | inhibition [7, 14]: 16%; inhibition [11]: inactive; Activity [12]: 6%; IC50 (MCF7): 13 µM; inhibition (Human alphaherpesvirus 2): inactive; IC50 (CCRF-CEM): 26 µM; IC50 (HCT-116): 21 µM; inhibition (Sindbis virus): inactive; inhibition (Coxsackievirus B4 [13]): inactive
2 | CC(C(=O)NNC(=O)NOCc1ccccc1)c1cccc(Cc2ccccc2)c1 (configuration not stated) | inactive | inactive | 78 | inactive | inactive | inactive | inactive | 3 | inactive | inactive | inactive | inactive | inactive | 79 | inactive | inactive | inactive | inactive | 82 | inactive | inhibition [7]: inactive; inhibition [11]: inactive; Activity [12]: 6%; IC50 (MCF7): 41 µM; inhibition (Human alphaherpesvirus 2): inactive; IC50 (CCRF-CEM): 101 µM; IC50 (HCT-116): 56 µM; inhibition (Sindbis virus): inactive; inhibition (Coxsackievirus B4 [13]): inactive
3 | NNC(=O)NOCc1ccccc1 | inactive | inactive | > 250 | inactive | inactive | inactive | inactive | 6 | inactive | inactive | inactive | inactive | inactive | > 250 | inactive | inactive | inactive | inactive | > 100 | inactive | inhibition [7, 14]: 36%; inhibition [11]: inactive; Activity [12]: 14%; IC50 (MCF7): > 100 µM; inhibition (Human alphaherpesvirus 2): inactive; IC50 (CCRF-CEM): > 250 µM; IC50 (HCT-116): > 100 µM; inhibition (Sindbis virus): inactive; inhibition (Coxsackievirus B4 [13]): inactive
